The source of these data is paper PMC5708134 (Chemical research in toxicology, 2017).

What all share (assay type): biochemical
Experiment [1] has as its target T1, recombinant human DCXR (Homo sapiens, UniProt Q7Z4W1). Put plainly: Chemical redox cycling by DCXR. Particulars: for pEC50: EC50, half maximal concentration of quinones activating H2O2 production by redox cycling with DCXR, 5 μg/ml recombinant DCXR and 200 μM NADH; for Km / kcat: redox cycling.
Experiment [2] deals with T1, recombinant human DCXR. Put plainly: Inhibition of diacetyl reduction by DCXR. The essentials:
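Human DCXR, His-tagged, expressed in E. coli BL21(DE3) with 0.5 mM IPTG (4 h, 37 °C), Ni-NTA purified. 100 μL mixes: 600 μM NADH, 2 mM diacetyl, 1–2 μg DCXR, plus quinone inhibitor. Acetoin formed was quantified by HPLC against a standard calibration curve. Inhibition type and Ki were derived from kinetic analysis.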

Experiment [3] concerns the target T1, recombinant human DCXR. Put plainly: Inhibition of quinone redox cycling by DCXR. To be noted: for Type of inhibition: inhibition of redox cycling with 9,10-phenanthrenequinone. The essentials: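 Assay for redox cycling by His-tagged human DCXR (E. coli-expressed, Ni-NTA purified). Superoxide was measured as acetylated cytochrome c reduction at 550 nm. 100 μL mixes: 50 mM potassium phosphate pH 7.8, 50 μM acetylated cytochrome c, 0.2 mM NADPH, 20 μM 9,10-phenanthrenequinone, 1.2 or 1.6 μg DCXR, varied inhibitor. Competitive Ki was taken from Lineweaver–Burk plots.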

The target in experiment [4] is T1, recombinant human DCXR. Put plainly: L-xylulose reduction by recombinant DCXR, substrate kinetics. Particulars: for Km / kcat: pH 7.0. Summed up:
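Enzyme: recombinant His-tagged human DCXR from E. coli BL21(DE3), Ni-NTA purified. Reduction was assayed in 100 mM phosphate buffer pH 7.0 and started by adding enzyme. Initial rates of NADPH oxidation were read at 340 nm in a microplate reader. Rates were converted using NAD(P)H calibration curves made in the reaction mix.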

Experiment [5] deals with T1, recombinant human DCXR. Put plainly: Xylitol dehydrogenation. Summed up:
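Recombinant His-tagged human DCXR (E. coli-expressed, Ni-NTA purified) oxidized xylitol in 0.1 mL reactions: 100 mM glycine buffer pH 9.5, 3 mM MgCl2, NADP+ and xylitol. Reactions were started by adding enzyme. NADPH formation was followed as the absorbance change at 340 nm in a microplate reader.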

Experiment [6] concerns the target T1, recombinant human DCXR. The experiment can be described thus: Diacetyl reduction by recombinant DCXR.
Experiment [7] concerns the target T1, recombinant human DCXR. The experiment can be described thus: Oxygen consumption during DCXR redox cycling. To be noted: 600 μM NADH, 20 μM 9,10-phenanthrenequinone. The essentials: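 Clark-type oxygen electrode measurements used 16 μg recombinant human DCXR per 0.8 mL reaction. NADH and 9,10-phenanthrenequinone were run first to set a stable baseline, then DCXR was added to start the reaction. Diacetyl was added either after DCXR or at time zero (pretreatment). Short-chain fatty acids were added at set time points during cycling.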

The mark [8] stands for this setting: Ki, inhibition of diacetyl reduction.
Where [9] appears, read: inhibition of diacetyl reduction.
[10] abbreviates: quinone varied, 200 μM NADPH fixed.
[11] abbreviates: xylulose varied, 0.6 mM NADPH fixed.
Where [12] appears, read: NADPH varied, 20 μM 9,10-PQ fixed.
[13] abbreviates: NADPH varied, 2 mM diacetyl fixed, pH 7.0.
Where [14] appears, read: NADPH varied, 6 mM xylulose fixed.

Each structure is given as a SMILES string. pEC50, pIC50, pKi: −log10 of the molar value. “And” between values parts separate entries of the source, which are not always exact repeats. Equal values may be shown once. “Also recorded” adds a separate entry of the source.

T1 sequence (Q7Z4W1 whole entry): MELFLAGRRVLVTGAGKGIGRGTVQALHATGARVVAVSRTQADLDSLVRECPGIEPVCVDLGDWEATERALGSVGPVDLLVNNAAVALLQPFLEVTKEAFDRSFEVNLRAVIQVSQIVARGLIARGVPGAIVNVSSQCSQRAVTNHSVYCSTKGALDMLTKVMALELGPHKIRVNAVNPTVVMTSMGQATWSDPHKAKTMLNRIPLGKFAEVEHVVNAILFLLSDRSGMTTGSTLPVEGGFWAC

Usually pEC50 stands for −log10 of the EC50, conventionally taken in molar units. What is called pIC50 is the negative decadic logarithm of the IC50, by convention in mol/L. What is called pKi is the Ki on a negative log10 scale, so that one unit is a factor of ten. As to `O=C1C=Cc2ccccc2C1=O` [1,2-naphthoquinone], the pEC50 on recombinant human DCXR [1] was 5.82. Moreover, the pIC50 at recombinant human DCXR [2] was 5.54. The pKi at recombinant human DCXR [2] (setting [8]) was 5.85 and 5.87. Further, the Type of inhibition entry at recombinant human DCXR [2] (setting [9]) is reported as “competitive”.

Broadly, the Km is the substrate concentration at which the rate is half of its maximum. As to `O=C1C=CC(=O)c2ccccc21` [1,4-naphthoquinone], the pEC50 on recombinant human DCXR [1] was 5.27. Also, at recombinant human DCXR [1] (setting [10]), the Km came out at 10.8 µM and the kcat came out at 0.0283 s⁻¹. Besides, at recombinant human DCXR [2], the pIC50 is 4.93 and the pKi is 5.27. Further, on recombinant human DCXR [2] (setting [9]), the Type of inhibition entry was “competitive”.

For `O=C1C(=O)c2ccccc2-c2ccccc21` [9,10-phenanthrenequinone], at recombinant human DCXR [1], the pEC50 was 5.77. Further, the pIC50 on recombinant human DCXR [2] was 5.03. The pKi on recombinant human DCXR [2] (setting [8]) was 5.37. On recombinant human DCXR [2] (setting [9]), the Type of inhibition entry was “competitive”.

One may read the Vmax as the rate approached at saturating substrate. For `O=C(CO)[C@H](O)[C@@H](O)CO` [L-xylulose], on recombinant human DCXR [3], the Type of inhibition result is given as “competitive inhibitors; also recorded: competitive type inhibition”. For the same molecule, at recombinant human DCXR [3] (listed as Xylulose), the Type of inhibition entry is given as “competitive”. Moreover, the Vmax at recombinant human DCXR [4] (reduction of L-xylulose using NADPH as the cofactor) is 33.8 µM/min. Besides, on recombinant human DCXR [4] (setting [11]), the Km was 503 µM and the kcat stood at 1.09 S^−1.

On to `NC(=O)c1ccc[n+]([C@@H]2O[C@H](COP(=O)([O-])OP(=O)(O)OC[C@H]3O[C@@H](n4cnc5c(N)ncnc54)[C@H](OP(=O)(O)O)[C@@H]3O)[C@@H](O)[C@H]2O)c1` [NADP(+)], for which the kcat at recombinant human DCXR [5] (NADP(+) varied, 200 mM xylitol fixed) is on record as 1.7 S^−1. Besides, at recombinant human DCXR [5] (NADP(+) varied, 200 mM xylitol fixed, 100 mM glycine buffer with 3 mM MgCl2), the Km was 110 µM. Moreover, the Vmax on recombinant human DCXR [5] (oxidation of xylitol using NADP+ as the cofactor) was 70.9 µM/min.

For `NC(=O)C1=CN([C@@H]2O[C@H](COP(=O)(O)OP(=O)(O)OC[C@H]3O[C@@H](n4cnc5c(N)ncnc54)[C@H](OP(=O)(O)O)[C@@H]3O)[C@@H](O)[C@H]2O)C=CC1` [NADPH], the Km stood at 31 µM at recombinant human DCXR [1] (setting [12]), 90 µM at recombinant human DCXR [6] (setting [13]) and 24 µM on recombinant human DCXR [4] (setting [14]). In addition, the kcat on recombinant human DCXR [1] (setting [12]) was 0.115 s⁻¹; on recombinant human DCXR [6] (setting [13]), 1.6 S^−1 and 1.60 S^−1; on recombinant human DCXR [4] (setting [14]), 1.55 S^−1. The Vmax at recombinant human DCXR [6] (NADPH at fixed concentration of diacetyl) was 30.9 µM/min.

For `CCCC(=O)O` [butyric acid], the pIC50 is 3.02 on recombinant human DCXR [2] and 2.17 on recombinant human DCXR [3]. In addition, the “Effect on oxygen consumption during redox cycling” value (from here on “Effect”) at recombinant human DCXR [7] (butyric acid 10 mM) is reported as “Inhibition of oxygen consumption”.

For orientation: inhibition means how much of the control response was suppressed. On to `CC(=O)C(C)=O` [diacetyl, 2,3-butanedione], for which the kcat on recombinant human DCXR [6] (diacetyl varied, 200 μM NADPH fixed, pH 7.0) is reported as 5.80 S^−1. Also, on recombinant human DCXR [7] (diacetyl 5 mM), the “Effect” value is “Inhibition of oxygen consumption”. Moreover, at recombinant human DCXR [3], the pKi was 3.72 and the Type of inhibition result is recorded as “competitive inhibitors; also recorded: competitive type inhibition”. Moreover, on recombinant human DCXR [3] (listed as Diacetyl), the Type of inhibition entry is listed as “competitive”. Moreover, the inhibition at 5000 µM at recombinant human DCXR [3] (read-out: Inhibition of menadione-stimulated superoxide anion formation) is approximately 75%.

Turning to `CCCCCCC(=O)O` [heptanoic acid], the pIC50 on recombinant human DCXR [2] is 1.70; at recombinant human DCXR [3], 1.60.

For `CCCCCC(=O)O` [hexanoic acid], the pIC50 at recombinant human DCXR [2] is 2.21; on recombinant human DCXR [3], 1.44. Besides, at recombinant human DCXR [7] (hexanoic acid 50 mM), the “Effect” value is recorded as “Inhibition of oxygen consumption”.

In the case of `CC1=CC(=O)c2ccccc2C1=O` [menadione, 2-methyl-1,4-naphthoquinone], at recombinant human DCXR [2], the pIC50 is 4.28 and the pKi was 4.61. Also, the Type of inhibition entry on recombinant human DCXR [2] (setting [9]) is recorded as “competitive type of inhibition”. Moreover, at recombinant human DCXR [2] (read-out: Inhibition of DCXR mediated reduction of diacetyl), the inhibition at 300 µM was more than 90%.

Turning to `CCCCC(=O)O` [pentanoic acid], the pIC50 is 2.36 at recombinant human DCXR [2] and 1.55 on recombinant human DCXR [3].
